Assay outcomes as filed in PubChem.
N-glyco inh – N-linked glycosylation inhibition. D54 ERlucT glycosylation luciferase reporter, 24 h; percent of 100 nM tunicamycin response. reporter increase, % at 12.5 µM. 360,000 compounds, 0.23% hits;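 active = mean luciferase reporter signal, scaled so untreated is 0 and the glycosylation-blocking control 100, at or above a set limit in every replicate; inconclusive = mean reaches the limit but not every replicate does; inactive = mean below the limit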;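 also: luciferase carries N-glycosylation sites so blocking glycosylation raises the light; 0% = median of neutral control wells and 100% = median of 100 nM tunicamycin wells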
SR-BI DiI-HDL act – SR-BI HDL lipid transfer activation. activation, % at 12.5 µM. CHO ldlA[mSR-BI] cells, DiI-HDL uptake fluorescence, 3 h; 100 = double the neutral-control signal. 320,000 compounds, 0.096% hits;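 active = mean replicate activation of at least 60% and every replicate at or above 60%; inconclusive = mean or all-replicate condition met, but not both; inactive = mean below 60% and not all replicates reaching 60%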;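 also: 0% = median plate neutral-control signal and 100% = twice that signal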
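Assay system: CHO ldlA[mSR-BI] cells, LDL receptor-null, SR-BI overexpressing; medium: Ham's F12 with 0.5% BSA, HEPES 25 mM, pH 7.4; also added: DiI-HDL 10 µg/mL; timing: 3 h uptake period with compound, 37 °C; signal: DiI fluorescence, bottom read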
Env fusion inh – blocks HIV Env-driven cell-cell fusion; HeLa-JRFL Env/CEM21 cell fusion, luciferase; inhibition, % at 12.3 µM; 360,000 compounds, 1.1% hits; AID 651610;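 active = mean replicate inhibition score of at least 50 and every replicate individually at or above 50; inconclusive = only one of the two criteria met; inactive = mean below 50 and not all replicates reaching 50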;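 also: 0% = plate neutral controls and 100% = maraviroc near 300 nM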
Rtt109 HAT inh – blocks Candida albicans Rtt109/Vps75 acetyltransferase activity; Q5AAJ8; purified Rtt109/Vps75, ThioGlo CoA-SH fluorescence, 4 h; inhibition, % at 34.9 µM; 330,000 compounds, 0.16% hits;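 active = inhibition of at least 50% in every replicate; inconclusive = best replicate reaches 50% inhibition but some replicates fall short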
PglD inh – inhibitors of Campylobacter jejuni PglD acetyltransferase. purified PglD enzyme, DTNB colorimetric CoA detection. inhibition, % at 12.5 µM. 360,000 compounds, 0.098% hits; in the data active = inhibition above about 16%, passing the limit was not always enough; inconclusive = no clear call, values can overlap the other calls
SR-BI HDL uptake – inhibitors of mouse SR-BI mediated HDL lipid uptake | Q61009 | ldlA[mSR-BI] CHO cells, DiI-HDL uptake fluorescence, 3 h | inhibition, % at 12.5 µM | 320,000 compounds, 0.96% hits | AID 488896;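 active = mean replicate inhibition of at least 70% and a set share of replicates each scoring 70 or more; inconclusive = meets just one of the two criteria; inactive = fails both criteria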;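 also: 0% = median of neutral control wells and 100% = median of positive control wells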
Target sequence (Q61009 whole entry, looked up): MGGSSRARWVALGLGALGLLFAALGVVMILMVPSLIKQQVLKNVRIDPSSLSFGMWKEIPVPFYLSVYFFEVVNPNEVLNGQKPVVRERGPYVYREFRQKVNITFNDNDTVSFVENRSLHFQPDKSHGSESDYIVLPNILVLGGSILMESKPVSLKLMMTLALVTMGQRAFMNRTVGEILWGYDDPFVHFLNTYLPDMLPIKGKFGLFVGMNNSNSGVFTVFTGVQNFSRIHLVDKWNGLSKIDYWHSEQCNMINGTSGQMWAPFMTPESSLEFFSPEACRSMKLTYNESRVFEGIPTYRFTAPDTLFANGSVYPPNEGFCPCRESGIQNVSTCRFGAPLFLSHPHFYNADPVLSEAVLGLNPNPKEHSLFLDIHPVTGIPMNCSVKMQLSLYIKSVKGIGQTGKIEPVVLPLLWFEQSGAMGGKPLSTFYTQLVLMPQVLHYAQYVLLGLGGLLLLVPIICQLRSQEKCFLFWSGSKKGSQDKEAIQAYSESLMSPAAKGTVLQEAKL
An asterisk follows results filed as active; i = inactive; u = inconclusive; x = no result shown; ! = not confirmed by another sample; [ ] = another dose, or the depositor's remark. Most compounds without a hit are left out; they make up all but 1.9% or so of the library.

SMILES	N-glyco inh	SR-BI DiI-HDL act	Env fusion inh	Rtt109 HAT inh	PglD inh	SR-BI HDL uptake
OC[C@H]1O[C@@H](n2cnc3c(Nc4ccccc4)ncnc32)[C@H](O)[C@@H]1O	4	1	-5	0	10	-1
Cc1nc2c(-c3ccc(Cl)cc3)c(C)[nH]n2c(=O)c1Cc1ccccc1	-13	9	57*	x	x	-9
COc1ccc(C)cc1Nc1n[n+](-c2ccccc2)c(-c2ccc(N(C)C)cc2)s1	0	-73	-15	1	3	73*
COc1ccc(S(=O)(=O)Nc2ccc3c(c2)CC(=O)N([C@@H](C)CO)C[C@@H](C)[C@@H](CN(C)S(=O)(=O)c2ccc(C)cc2)O3)cc1	x	x	5[16.7 µM]	x	-1	x
Oc1ccc(Nc2nc(-c3ccccc3O)nc3ccccc23)cc1	0	-74	20	6	-2	74*
Cc1cc[n+](C(C)C(=O)c2ccc(-c3ccccc3)cc2)cc1 (centres undefined)	-2	-13	10	-5	x	13
C[C@@H]1CCCCO[C@@H](CN(C)C)[C@H](C)CN([C@H](C)CO)C(=O)c2cc(NS(=O)(=O)c3ccc(Cl)cc3)ccc2O1	x	x	-17[16.7 µM]	x	1	x
C[C@@H]1CN([C@@H](C)CO)S(=O)(=O)c2ccc(C3=CCCCC3)cc2O[C@H]1CN(C)Cc1cccnc1	x	x	u	x	-6	x
C[C@@H]1CN([C@H](C)CO)C(=O)c2cccc(NS(=O)(=O)c3ccc(Cl)cc3)c2O[C@H]1CN(C)CC1CCCCC1	x	x	88*[16.7 µM]	x	1	x
C[C@H](CO)N1C[C@H](C)[C@H](CN(C)S(=O)(=O)c2cccs2)Oc2ccc(NC(=O)Nc3cccc4ccccc34)cc2CC1=O	x	x	75*[16.7 µM]	x	5	x
Cc1ccc(C(=O)OCn2ncc(Cl)c(Cl)c2=O)cc1	-24	5	i	17	2	-5
CC(C)(C)c1nc(C(C)(C)C)c(Br)c(=O)[nH]1	-2	34	72*	-1	x	-34
CC(=O)Nc1cccc(CCc2nc3ccccc3[nH]2)c1	1	u	-12	-2	-5	-135
COc1ccc(NC(=O)c2cc3c(s2)CCC3)cc1S(=O)(=O)N1CCOCC1	-5	-70	46	8	-2	70*
CCC1CCc2c(sc(NC(=O)c3cccnc3)c2C(N)=O)C1 (centres undefined)	4	-59	-4	-1	-4	77*
O=C(N/N=C\c1c(O)ccc2ccccc12)c1ccc(S(=O)(=O)N2CCCCC2)cc1	-10	-143	10	-7	x	143*
C[C@@H]1CN([C@H](C)CO)S(=O)(=O)c2ccc(-c3ccncc3)cc2O[C@H]1CN(C)C(=O)c1cccc(F)c1	x	x	-14[16.7 µM]	x	-2	x
COc1cc(/C=C/C(=O)Nc2ccc(C(C)=O)cc2)cc(OC)c1OC	3	-75	-1	13	x	75*
COc1cc(NC(=S)NCCc2c[nH]c3ccccc23)c(OC)cc1Cl	1	-73	7	11	-5	73*
O=C1[C@H]2[C@@H](c3ccc(F)cc3)N3C(=O)N(c4cccc(Cl)c4)C(=O)[C@@]3(Cc3ccccc3)[C@H]2C(=O)N1C1CCCCC1	72*	4	14	9	3	-4
O=C(Nc1ccc(S(=O)(=O)N2C[C@@H]3C[C@@H](C2)c2cccc(=O)n2C3)cc1)c1ccc(F)cc1	-2	-17	x	-9	-2	17
Cc1nc(N2CCC(C)CC2)c2c(C)c(C(=O)Nc3cccc(C(F)(F)F)c3)sc2n1	-5	-87	-21	x	x	87*
C[C@H](CO)N1C[C@H](C)[C@H](CN(C)C(=O)c2ccccn2)Oc2ncc(C3=CCCC3)cc2C1=O	x	x	3[16.7 µM]	x	0	x
C[C@H]1CN([C@@H](C)CO)C(=O)c2cccc(NC(=O)Nc3ccccc3)c2O[C@@H]1CN(C)Cc1ccc(Cl)c(Cl)c1	x	x	62*[16.7 µM]	x	0	x
O=c1oc2ccc(Cl)cc2cc1-c1ccccc1	0	1	2	-2	x	-1
SMILES	N-glyco inh	SR-BI DiI-HDL act	Env fusion inh	Rtt109 HAT inh	PglD inh	SR-BI HDL uptake
CCN1C(=O)/C(=C2/Sc3ccccc3N2CC)S/C1=N\c1ncn[nH]1	-1	-74	-5	3	-3	74*
O=C(N/N=C/c1ccc(O)cc1O)c1ccc(CN2C(=O)c3cccc4cccc2c34)cc1	-10	-124	10	-17	x	124*
C[C@H](CO)N1C[C@H](C)[C@H](CN(C)Cc2ccccc2)Oc2ncc(-c3ccc(F)cc3)cc2C1=O	x	x	9[16.7 µM]	x	4	x
Cc1noc(C)c1CSc1nc2[nH]ncc2c(=O)n1-c1ccccc1	42*	-8	x	5	2	8
C[C@H](CO)N1C[C@H](C)[C@@H](CN(C)Cc2ccc(Cl)c(Cl)c2)Oc2c(NS(=O)(=O)c3cccs3)cccc2C1=O	-3	-15	62*!	21	-1	15
Nc1ccc(S(=O)(=O)c2ccc(N3CCOCC3)c(N)c2)cc1	2	x	81*	x	2	x
CCOc1ccc(N)c(SSc2cc(OCC)ccc2N)c1	-3	0	-8	3	3	0
Cc1ccc2cc3c(N)c(C(=O)N4CCOCC4)sc3nc2c1	-12	22	-272	11	x	-22
CCC(=O)Nc1ccc2c(c1)C(=O)N(C)[C@@H]1CC[C@@H](CC(=O)NCC3CC3)O[C@@H]1CO2	x	x	-17[16.7 µM]	x	-1	x
O=C(c1ccccc1)c1ccc(OCC(O)CN2CCN(S(=O)(=O)N3CCCCC3)CC2)cc1 (centres undefined)	-2	-44	60*	5	1	44
COc1ccc(CC(=O)NCc2ccc3c(c2)cc(C)n3C)cc1OC	-4	-25	20	31	x	25
COc1ccc(NC(=O)N(C)C[C@H]2Oc3c(NS(=O)(=O)c4ccc(F)cc4)cccc3C(=O)N([C@H](C)CO)C[C@H]2C)cc1	x	x	1[16.7 µM]	x	2	x
CCC(=O)N1C[C@H](O)COC[C@H]2O[C@@H](CC(=O)NC)CC[C@@H]21	x	x	3[16.7 µM]	x	2	x
CCCCCn1c(=O)[nH]c2cc(C(=O)Nc3ccc(OC)cc3)ccc2c1=O	1	-13	x	-11	6	13
COc1ccc(/C=N/Nc2nonc2N)c(OC)c1	6	-29	65*	-3	x	29
COc1ccc(C=CC(=O)c2c(OC)cc(OC)c(OC)c2O)cc1	29*	x	7	-3	-1	x
COc1ccccc1-c1cnc2c(c1)C(=O)N([C@@H](C)CO)C[C@H](C)[C@H](CN(C)C(C)=O)O2	x	x	8[16.7 µM]	x	-1	x
CC1=C(C(=O)Nc2ccc(CC(=O)NCc3ccccc3C)cc2)SCCO1	2	-8	-15	0	-5	8
CCOC(=O)c1c(-c2ccc(-c3ccccc3)cc2)csc1NC(=O)c1cccc(N2C(=O)CCC2=O)c1	-2	-72	-4	-16	x	72*
CC(C)CC[n+]1ccccc1/C=C/c1ccc(N(C)C)cc1	-2	36	61*	1	-12	-36
